Assay results published in ChEMBL document CHEMBL3994613, “Diaryltriazenes as antibacterial agents against methicillin resistant Staphylococcus aureus (MRSA) and Mycobacterium smegmatis” (Eur J Med Chem, 2017).
≈ marks a conversion by molar mass, not a printed value.

Assays:
[1] = tested on: Staphylococcus aureus; experiment: Bactericidal activity against methicillin-resistant Staphylococcus aureus 1653 after 18 to 20 hrs by broth microdilution method; type: functional
Procedure, shortened: (§1)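 EUCAST broth microdilution in LB broth. Inoculum from 20–24 h colonies on 5% sheep blood BHI agar, final 3×10^4 CFU/mL, 18–20 h aerobic at 37 °C, plate reader, at least duplicate.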

[2] = tested on: Staphylococcus aureus; experiment: Bactericidal activity against methicillin-resistant Staphylococcus aureus USA300 after 18 to 20 hrs by microdilution method; type: functional
Procedure, shortened: (§2)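 EUCAST broth microdilution in LB broth. Inoculum prepared by direct colony suspension from 20–24 h LB agar (E. coli DH10β) or 5% sheep blood BHI agar (MRSA USA300) growth. Final inoculum 2×10^4 CFU/mL, 18–20 h aerobic at 37 °C, growth read on a plate reader, at least duplicate.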

[3] = tested on: Mycolicibacterium smegmatis; experiment: Bactericidal activity against Mycobacterium smegmatis MC2 155 after 96 hrs by microdilution method; type: functional; conditions: str. MC2 155, 96 h
Procedure, shortened: (§3)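 Microdilution in TSB broth. Inoculum from colonies grown 96 h on TSA, final 1×10^5 CFU/mL, aerobic 94–98 h at 37 °C, growth read on a plate reader, at least duplicate.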

[4] = Stability of the compound in water; type: physicochemical; conditions: buffer
[5] = tested on: Escherichia coli; experiment: Antibacterial activity against N43 CGSC 5583 knock out Escherichia coli after 18 to 20 hrs by microdilution method; type: functional
Procedure, shortened: (§4)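 Broth microdilution per EUCAST in LB broth. Inoculum from 20–24 h colonies by CLSI direct colony suspension (LB agar for E. coli), final 2×10^4 CFU/mL. Read after 18–20 h aerobic incubation at 37 °C on plate reader, at least one duplicate.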

[6] = tested on: Klebsiella pneumoniae; experiment: Antibacterial activity against Klebsiella pneumoniae ATCC 700603 after 18 to 20 hrs by broth microdilution method; type: functional
Procedure, shortened: (§5)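 Broth microdilution per EUCAST in TSB broth. Inoculum prepared by CLSI direct colony suspension from 20–24 h TSA colonies, final 3×10^4 CFU/mL. Aerobic incubation for 18–20 h at 37 °C, growth read on plate reader, at least one duplicate.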

[7] = tested on: Bacillus subtilis; experiment: Antibacterial activity against Bacillus subtilis ATCC 6051 after 18 to 20 hrs by broth microdilution method; type: functional; procedure, shortened: as §4
[8] = tested on: Streptococcus pneumoniae; experiment: Bactericidal activity against Streptococcus pneumoniae R6 after 18 to 20 hrs by broth microdilution method; type: functional
[9] = Solubility of the compound in water; type: physicochemical; conditions: buffer
[10] = tested on: Saccharomyces cerevisiae; experiment: Antibacterial activity against Saccharomyces cerevisiae after 18 to 20 hrs by microdilution method
Procedure, shortened: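 Microdilution in YEP broth against wild-type yeast grown on YEP agar. Final inoculum 1×10^5 CFU/mL. Read after 18–20 h aerobic incubation at 30 °C on plate reader, at least one duplicate.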

[11] = tested on: Acinetobacter baumannii; experiment: Antibacterial activity against Acinetobacter baumannii ATCC 19606 after 18 to 20 hrs by broth microdilution method; type: functional; conditions: ATCC 19606 = CIP 70.34 = JCM 6841; procedure, shortened: as §5
[12] = tested on: Staphylococcus aureus; experiment: Antibacterial activity against methicillin-resistant Staphylococcus aureus USA300 after 18 to 20 hrs by microdilution method; type: functional; procedure, shortened: as §2
[13] = Stability of the compound in organic solvent; type: physicochemical
[14] = Stability of the compound in solid state; type: physicochemical
[15] = tested on: Pseudomonas aeruginosa; experiment: Antibacterial activity against Pseudomonas aeruginosa PA0001 after 18 to 20 hrs by broth microdilution method; type: functional
Procedure, shortened: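 EUCAST broth microdilution in LB broth. Inoculum from 20–24 h LB agar colonies (CLSI direct colony suspension), final 3×10^4 CFU/mL. Aerobic incubation 18–20 h at 37 °C, plate-reader read-out, at least one duplicate.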

[16] = tested on: Klebsiella pneumoniae; experiment: Antibacterial activity against Klebsiella pneumoniae ATCC 13882 after 18 to 20 hrs by broth microdilution method; type: functional; procedure, shortened: as §5
[17] = tested on: Streptococcus pneumoniae; experiment: Antibacterial activity against Streptococcus pneumoniae R6 after 18 to 20 hrs by broth microdilution method; type: functional
Procedure, shortened: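 Broth microdilution per EUCAST in BHI broth. Inoculum from colonies on BHI agar with 5% sheep blood, final 5×10^4 CFU/mL. Read after 18–20 h anaerobic incubation at 37 °C.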

[18] = tested on: Staphylococcus aureus; experiment: Induction of membrane integrity impairment in Staphylococcus aureus USA300 assessed as cells with intact membrane at 2 ug/ml measured after 30 mins by Baclight assay relative to control; type: functional
Procedure, shortened: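 LIVE/DEAD BacLight fluorescence assay. Dye was then added and incubated 15 min in the dark at room temperature. Intact membrane % came from a live/dead (isopropanol-killed) standard curve, at least triplicate, mean±SD.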

[19] = tested on: Staphylococcus aureus; experiment: Antibacterial activity against methicillin-resistant Staphylococcus aureus 1653 after 18 to 20 hrs by broth microdilution method; type: functional; procedure, shortened: as §1
[20] = tested on: Escherichia coli; experiment: Antibacterial activity against Escherichia coli D22 after 18 to 20 hrs by microdilution method; type: functional; procedure, shortened: as §4
[21] = tested on: Escherichia coli; experiment: Antibacterial activity against Escherichia coli DH10beta harboring pHuLUC3 after 18 to 20 hrs by microdilution method; type: functional; procedure, shortened: as §2
[22] = tested on: Bacillus subtilis; experiment: Bactericidal activity against Bacillus subtilis ATCC 6051 after 18 to 20 hrs by broth microdilution method; type: functional
[23] = tested on: Acinetobacter baumannii; experiment: Antibacterial activity against Acinetobacter baumannii ATCC BAA-1605 after 18 to 20 hrs by broth microdilution method; type: functional; procedure, shortened: as §5
[24] = tested on: Enterococcus faecalis; experiment: Antibacterial activity against vancomycin resistant Enterococcus faecalis 501 after 18 to 20 hrs by broth microdilution method; type: functional
Procedure, shortened: (§6)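 EUCAST microdilution in BHI broth. Inoculum from 20–24 h colonies on 5% sheep blood BHI agar, final 3×10^4 CFU/mL, 18–20 h aerobic at 37 °C, plate reader, at least duplicate.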

[25] = tested on: Mycolicibacterium smegmatis; experiment: Antimycobacterial activity against Mycobacterium smegmatis MC2 155 after 94 to 98 hrs by microdilution method; type: functional; conditions: str. MC2 155; procedure, shortened: as §3
[26] = tested on: Enterococcus faecalis; experiment: Bactericidal activity against vancomycin resistant Enterococcus faecalis 501 after 18 to 20 hrs by broth microdilution method; type: functional; procedure, shortened: as §6
[27] = tested on: Escherichia coli; experiment: Bactericidal activity against Escherichia coli D22 after 18 to 20 hrs by microdilution method; type: functional
[28] = tested on: Staphylococcus aureus; experiment: Induction of membrane integrity impairment in Staphylococcus aureus USA300 assessed as cells with intact membrane at 8 ug/ml measured after 30 mins by Baclight assay relative to control; type: functional
Procedure, shortened: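 LIVE/DEAD BacLight fluorescence assay. Live cells in 0.85% NaCl at OD600 0.2 were exposed to compound in DMSO for 30 min at 37 °C. Dye was then added and incubated 15 min in the dark at room temperature. Fluorescence read at ex 485 nm, em 530/630 nm. Intact membrane % came from a live/dead (isopropanol-killed) standard curve, at least triplicate, mean±SD.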

[29] = tested on: Escherichia coli; experiment: Bactericidal activity against Escherichia coli DH10beta harboring pHuLUC3 after 18 to 20 hrs by microdilution method; type: functional; procedure, shortened: as §2
[30] = tested on: Mycolicibacterium smegmatis; experiment: Antimycobacterial activity against Mycobacterium smegmatis MC2 155 after 3 days by broth macrodilution method; type: functional; conditions: str. MC2 155, 72 h

SMILES	MBC [1] [µg/mL]	MBC [2] [µg/mL]	MBC [3] [µg/mL]	Stability [4]	MIC [5] [µg/mL]	MIC [6] [µg/mL]	MIC [7] [µg/mL]	MBC [8] [µg/mL]	solubility [9]	MIC [10] [µg/mL]	MIC [11] [µg/mL]	MIC [12] [µg/mL]	Stability [13]	Stability [14]	MIC [15] [µg/mL]	MIC [16] [µg/mL]	MIC [17] [µg/mL]	Cells with intact membrane [18] [%]	MIC [21] [µg/mL]	MIC [25] [µg/mL]	also measured
O=C(c1ccccc1F)N(/N=N/c1ccc([N+](=O)[O-])cc1C(F)(F)F)c1ccc([N+](=O)[O-])cc1C(F)(F)F	4 (≈ 7.34 µM)	0.5 (≈ 0.917 µM)	128 (≈ 235 µM)	Stable	> 128	> 128	2 (≈ 3.67 µM)	1 (≈ 1.83 µM)	Soluble	> 128	> 128	0.25 (≈ 0.458 µM)	Stable	Stable	> 128	> 128	0.5 (≈ 0.917 µM)	103.8	> 128	16 (≈ 29.3 µM)	MIC [19]: 0.5 µg/mL (≈ 0.917 µM); MIC [20]: > 128 µg/mL; MBC [22]: > 64 µg/mL; MIC [23]: > 128 µg/mL; MIC [24]: > 128 µg/mL
FC(F)(F)c1cc(Cl)ccc1/N=N/Nc1ccc(Cl)cc1C(F)(F)F	1 (≈ 2.49 µM)	1 (≈ 2.49 µM)	128 (≈ 318 µM)	Stable	> 128	> 128	1 (≈ 2.49 µM)	1 (≈ 2.49 µM)	Soluble	> 128	> 128	1 to 128 (≈ 2.49 to 318 µM)	Stable	Stable	> 128	> 128	0.5 (≈ 1.24 µM)	31.2	> 128	8 (≈ 19.9 µM)	MBC [26]: > 128 µg/mL; MIC [19]: 1 µg/mL (≈ 2.49 µM); MBC [27]: > 128 µg/mL; MIC [20]: 2 µg/mL (≈ 4.97 µM); MBC [22]: 32 µg/mL (≈ 79.6 µM); MIC [23]: > 128 µg/mL; MIC [24]: 2 µg/mL (≈ 4.97 µM)
O=[N+]([O-])c1ccc(/N=N/Nc2ccc([N+](=O)[O-])cc2Cl)c(Cl)c1		4 (≈ 11.2 µM)								> 128		2 (≈ 5.62 µM)							> 128	> 128	Activity [28]: 64.6%
CC(=O)N(/N=N/c1ccc([N+](=O)[O-])cc1C(F)(F)F)c1ccc([N+](=O)[O-])cc1C(F)(F)F	0.5 (≈ 1.07 µM)	0.25 (≈ 0.537 µM)	128 (≈ 275 µM)	Stable	> 128	> 128	0.125 (≈ 0.269 µM)	0.5 (≈ 1.07 µM)	Soluble	> 128	> 128	0.25 (≈ 0.537 µM)	Stable	Stable	> 128	> 128	0.06 (≈ 0.129 µM)	103	64 (≈ 138 µM)	16 (≈ 34.4 µM)	MBC [26]: > 128 µg/mL; MIC [19]: 0.25 µg/mL (≈ 0.537 µM); MBC [27]: > 128 µg/mL; MIC [20]: 1 µg/mL (≈ 2.15 µM); MBC [29]: > 128 µg/mL; MBC [22]: 4 µg/mL (≈ 8.6 µM); MIC [23]: > 128 µg/mL; MIC [24]: 4 µg/mL (≈ 8.6 µM)
O=C(c1ccccc1)N(/N=N/c1ccc([N+](=O)[O-])cc1C(F)(F)F)c1ccc([N+](=O)[O-])cc1C(F)(F)F	1 (≈ 1.9 µM)	0.5 to 2 (≈ 0.948 to 3.79 µM)	> 128	Stable	> 128	> 128	0.5 (≈ 0.948 µM)	1 (≈ 1.9 µM)	Soluble	> 128	> 128	0.5 to 2 (≈ 0.948 to 3.79 µM)	Stable	Stable	> 128	> 128	0.5 (≈ 0.948 µM)	95.8	≥ 128	32 (≈ 60.7 µM)	MIC [19]: 0.5 µg/mL (≈ 0.948 µM); MIC [20]: > 128 µg/mL; MBC [29]: > 128 µg/mL; MBC [22]: 16 µg/mL (≈ 30.3 µM); MIC [23]: > 128 µg/mL; MIC [24]: > 128 µg/mL
CCOC(=O)/C=C/[N+](CC)(CC)CC.O=[N+]([O-])c1ccc(/N=N/[N-]c2ccc([N+](=O)[O-])cc2C(F)(F)F)c(C(F)(F)F)c1				Stable					Soluble				Stable	Stable							
CC[N+](/C=C/C(=O)OC)(CC)CC.O=[N+]([O-])c1ccc(/N=N/[N-]c2ccc([N+](=O)[O-])cc2C(F)(F)F)c(C(F)(F)F)c1				Stable					Soluble				Stable	Stable							
CCN(CC)CC.O=[N+]([O-])c1ccc(/N=N/Nc2ccc([N+](=O)[O-])cc2C(F)(F)F)c(C(F)(F)F)c1				Stable					Soluble				Stable	Stable							
CC1(C)S[C@@H]2[C@H](NC(=O)[C@H](N)c3ccc(O)cc3)C(=O)N2[C@H]1C(=O)O [AMOXICILLIN]																					MIC [30]: 8 to 16 µg/mL (≈ 21.9 to 43.8 µM)
